One assay deals with Rattus norvegicus. Briefly: Bradycardic activity measured as a percentage decrease of heart rate after 5 mg/kg intravenous administration in anesthetized rats. It is filed as functional. A digest of the protocol:
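Male Chbb:THOM rats (200–250 g) were anesthetized with pentobarbital sodium 50 mg/kg ip, with tracheal cannulation and artificial respiration. Heart rate was recorded continuously by an ECG-triggered beat-to-beat tachograph. Dose was 5 mg/kg iv via the jugular vein. Rate was read at 2, 5 and 20 min, and the reduction taken at 5 min.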

Assay [1] deals with Felis catus. Briefly: Evaluated in vivo for bradycardic activity in anesthetized cat as a measure of % decrease of heart rate after 1 mg/Kg intravenous administration of the compound. It is filed as functional.
For assay [2], the species on record is Cavia porcellus. The assay is described as follows: Evaluated in vitro for the effect on spontaneous atrial rate in isolated guinea pig atria. It is filed as functional. As to conditions: Cardiac atrium. A digest of the protocol:
(§1)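 Spontaneously beating guinea pig atria (either sex, 300–500 g) were held in modified Tyrode's solution gassed with 98% O₂/2% CO₂, at 1 g resting tension and 37 °C. Equilibration lasted at least 30 min, until rate varied by no more than 5 beats/min. Recording was isometric. EC₃₀ is the concentration lowering predrug rate by 30%, given with 95% confidence limits.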

The species named for another assay is Oryctolagus cuniculus. Briefly: Evaluated in vitro for the effect on K+ induced aortic contraction in isolated aortic strips of rabbit. It is filed as functional. The settings on record: Aorta.
Assay [3] can be described thus: Ratio between the EC30 values of aortic contracture and atrial rate. The assay is classed as functional, Cardiac atrium. A digest of the protocol:
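Guinea pig atria (300–500 g, either sex) in modified Tyrode's gassed with 98% O2/2% CO2, resting tension 1 g. Rate measured in spontaneously beating atria at 37 °C after at least 30 min equilibration. Rabbit aortic strips contracted with 40 mM KCl plus 1.8 mM CaCl2 to a plateau. EC30 is the concentration relaxing the contracture, or lowering the predrug rate, by 30%.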

A short description of assay [4]: Ratio between the EC30 values of atrial contractility and atrial rate. It is filed as functional, Cardiac atrium. A digest of the protocol: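 Isolated guinea pig atria (300–500 g, either sex) in modified Tyrode's gassed with 98% O2/2% CO2, resting tension 1 g, isometric recording. Rate measured in spontaneously beating atria at 37 °C after ≥30 min equilibration. Contractility (g) measured in left atria paced at 2.5 Hz (3 ms pulses, 1.5× threshold), 30 °C, 20 min equilibration. EC30 is the concentration lowering the predrug value by 30%.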

The species entered for assay [5] is Cavia porcellus. Briefly: Evaluated in vitro for its effect on atrial contractility in electrically stimulated isolated guinea pig left atria. The settings on record: Cardiac atrium.
Assay [6] relates to Felis catus. Briefly: Evaluated in vivo for bradycardic activity in anesthetized cat as a measure of percent decrease of heart rate after 1 mg/kg intravenous administration. It is filed as functional.
The species named for assay [7] is Cavia porcellus. Briefly: Evaluated in vitro for the effect on spontaneous rate in isolated guinea pig atria. It is filed as functional. A digest of the protocol:
as §1

The structures appear in SMILES notation. ≈ marks a conversion by molar mass, not a printed value.

Regarding `COc1ccc(CC[S+]([O-])CCCN2CCc3cc(OC)c(OC)cc3CC2=O)cc1OC` (stereo not drawn), the Decrease in the assay on Rattus norvegicus is listed as -4%.

With `COc1cc2c(cc1OC)CC(=O)N(CCCN(C)CCc1ccc(Cl)c(Cl)c1)CC2.Cl.Cl`, in the assay on Rattus norvegicus, the Decrease is listed as -47%. Still for that read-out and setting: under `COc1ccc2c(c1)CC(=O)N(CCCN(C)CCc1ccc(OC)c(OC)c1)CC2.Cl.Cl` stands -44%; under `COc1ccc(CCS(=O)(=O)CCCN2CCc3cc(OC)c(OC)cc3CC2=O)cc1OC`, -1%; under `COc1cc2c(cc1OC)CC(=O)N(CCCN(C)CCc1ccc(C(C)(C)C)cc1)CC2.Cl.Cl`, -58%. Take `COc1cc(OC)c(CCN(C)CCCN2CCc3cc(OC)c(OC)cc3CC2=O)c(OC)c1.Cl`: the Decrease in the assay with Rattus norvegicus is recorded as -25%.

For `COc1cc2c(cc1OC)CC(=O)N(CCCN(C)CCc1ccccc1)CC2.Cl.Cl`, the Decrease with Rattus norvegicus is -52%. As to `C=CCN(CCCN1CCc2cc(OC)c(OC)cc2CC1=O)CCc1ccc(OC)c(OC)c1.Cl`, in the assay on Rattus norvegicus, the Decrease was -65%. In the case of `COc1ccc(CCN(C)CCCN2CCc3cc4c(cc3CC2=O)OCO4)cc1OC.Cl`, in the assay with Rattus norvegicus, the Decrease is on record as -42%.

Turning to `CCOC(=O)N(CCCN1CCc2cc(OC)c(OC)cc2CC1=O)CCc1ccc(OC)c(OC)c1`, the Decrease in the assay on Rattus norvegicus is -8%. The same measure, in the same setting: under `COc1cc2c(cc1OC)CC(=O)N(CCCN(C)CCc1c(Cl)cccc1Cl)CC2.Cl.Cl.Cl.Cl` stands -13%.

Take `COc1cc2c(cc1OC)CC(=O)N(CCCN(C)CCc1cc(OC)c(OC)c(OC)c1)CC2.Cl`: the Decrease with Rattus norvegicus was -21%. On the same count and under the same terms, under `COc1cc2c(cc1OC)CC(=O)N(CCCN(C)CCc1ccc(Cl)cc1)CC2.Cl` stands -55%. The same measure, in the same setting: to `COc1ccc(N(C)CCCN2CCc3cc(OC)c(OC)cc3CC2=O)cc1OC` belongs -17%; to `COc1cc2c(cc1OC)CC(=O)N(CCCN(C)CCc1ccc(OCc3ccccc3)cc1)CC2`, -27%; to `COc1ccc(NCCN(C)CCCN2CCc3cc(OC)c(OC)cc3CC2=O)cc1OC`, -39%. Turning to `COc1ccc(CCN(C)CCCN2CCc3cc(OC)c(OC)cc3C2=O)cc1OC.Cl`, the Decrease with Felis catus [1] is listed as -29%.

Take `COc1cc2c(cc1O)CC(=O)N(CCCN(C)CCc1ccc(OC)c(OC)c1)CC2`: in the assay on Rattus norvegicus, the Decrease is -29%. The same measure, in the same setting: under `COc1ccc(SCCCN(C)CCCN2CCc3cc(OC)c(OC)cc3CC2=O)cc1OC.Cl` stands -47%. Turning to `COc1ccc(CCSCCCN2CCc3cc(OC)c(OC)cc3CC2=O)cc1OC`, the Decrease in the assay with Rattus norvegicus stood at 1%. For `COc1ccc(CCN(C)CCCCN2CCc3cc(OC)c(OC)cc3CC2=O)cc1OC.Cl`, the Decrease in the assay with Rattus norvegicus is -33%. Turning to `COc1ccc(CCN(C)CC(O)CN2CCc3cc(OC)c(OC)cc3CC2=O)cc1OC` (stereo not drawn), in the assay with Rattus norvegicus, the Decrease was -28%. As to `COc1ccc(CCN(C)CCCN2CCc3cc(O)c(O)cc3CC2=O)cc1OC`, the Decrease in the assay with Rattus norvegicus is -30%.

Regarding `COc1ccc(CCN(C)CCN2CCc3cc(OC)c(OC)cc3CC2=O)cc1OC.Cl`, the Decrease in the assay with Rattus norvegicus is -13%.

As for `COc1cc2c(cc1OC)CC(=O)N(CCCN(C)CCc1ccc(N(C)C)cc1)CC2.Cl.Cl`, the Decrease with Rattus norvegicus is on record as -60%. Still for that read-out and setting: to `COc1ccc(CCN(CCCN2CCc3cc(OC)c(OC)cc3CC2=O)C(C)=O)cc1OC` belongs -3%; to `COc1ccc(OCCCCN(C)CCCN2CCc3cc(OC)c(OC)cc3CC2=O)cc1OC.Cl`, -37%; to `COc1cc2c(cc1OC)CC(=O)N(CCCN(C)CCc1ccc(OS(C)(=O)=O)cc1)CC2.Cl`, -46%.

On to `COc1ccc2c(c1)CCN(CCCN(C)CCc1ccc(OC)c(OC)c1)C(=O)C2.Cl`, for which the Decrease in the assay with Rattus norvegicus is on record as -31%. For `COc1cc2c(cc1OC)CC(=O)N(CCCN(C)CCc1ccc(O)cc1)CC2.Cl`, the Decrease in the assay on Rattus norvegicus is -33%.

As to `COc1ccc(CC[N+](C)(C)CCCN2CCc3cc(OC)c(OC)cc3CC2=O)cc1OC.[I-]`, the Decrease with Rattus norvegicus was -9%.

Take `COc1ccc(CCNCCCN2CCc3cc(OC)c(OC)cc3CC2=O)cc1OC.Cl`: the Decrease with Rattus norvegicus is -66%. `COc1ccc(CCN(C)CCCN2CCc3c(OC)ccc(OC)c3CC2=O)cc1OC.Cl`: the Decrease in the assay on Rattus norvegicus is -21%. Same read-out and setting: under `CCCN(CCCN1CCc2cc(OC)c(OC)cc2CC1=O)CCc1ccc(OC)c(OC)c1.Cl` stands -56%; under `COc1ccc(SCCN(C)CCCN2CCc3cc(OC)c(OC)cc3CC2=O)cc1OC.Cl`, -44%. In the case of `COC(=O)C1=C(C)NC(C)=C(C(=O)OC)C1c1ccccc1[N+](=O)[O-]` [NIFEDIPINE], the 30% effect concentration (EC30) (usually the concentration needed for an effect of 30%) in the assay listed under Cavia porcellus [2] is 0.11 µg/mL (≈ 0.318 µM); in the assay filed under Oryctolagus cuniculus, 0.00397 µg/mL (≈ 0.0115 µM); in the assay filed under Cavia porcellus [5], 0.0149 µg/mL (≈ 0.043 µM). For the same compound, the figures for the Ratio in [3] and in [4] were 0.036 and 0.135, respectively.

For the compound `COc1ccc(CCN(C)CCCN2CCc3cc(OC)c(OC)cc3CC2=O)cc1OC.Cl` [ZATEBRADINE HYDROCHLORIDE], the Decrease in the assay with Felis catus [1] and in the assay with Rattus norvegicus was -56% throughout. Further, the EC30 was found to be 0.03 µg/mL in the assay listed under Cavia porcellus [2], 15 µg/mL in the assay listed under Oryctolagus cuniculus and 108 µg/mL in the assay listed under Cavia porcellus [5]. The Ratio is reported as 500 in assay [3] and 3600 in assay [4]. Turning to `COc1ccc(CCN(C)CCCN2Cc3cc(OC)c(OC)cc3C2=O)cc1OC.Cl`, the Decrease with Felis catus [6] was -16%. Moreover, the EC30 was 0.608 µg/mL in the assay filed under Cavia porcellus [7], 21.3 µg/mL in the assay listed under Oryctolagus cuniculus and 93.6 µg/mL in the assay filed under Cavia porcellus [5]. For the same compound, the figures for the Ratio in [3] and in assay [4] were 35 and 154, respectively. `COc1ccc(OCCN(C)CCCN2CCc3cc(OC)c(OC)cc3CC2=O)cc1OC.Cl`: the Decrease with Rattus norvegicus is listed as -59%. In the case of `COc1ccc(CCN(C)CCCN2CCCc3cc(OC)c(OC)cc3C2=O)cc1OC`, the Decrease in the assay on Felis catus [1] is listed as -8%. On to `COc1ccc(CCN(C)CCCN2CCc3c(C)c(C)c(C)c(C)c3CC2=O)cc1OC.Cl`, for which the Decrease in the assay on Rattus norvegicus was -41%. Still for that read-out and setting: under `COc1cc2c(cc1OC)CC(=O)N(CCCN(C)CCc1ccc([N+](=O)[O-])cc1)CC2.Cl` stands -41%; under `COc1ccc(OCCCN(C)CCCN2CCc3cc(OC)c(OC)cc3CC2=O)cc1OC.Cl`, -63%.

For `COc1ccc(CCN(C)CCCN2CCc3ccc(OC)c(OC)c3CC2=O)cc1OC.Cl`, the Decrease in the assay with Rattus norvegicus was -34%.

Turning to `COc1cc2c(cc1O)CCN(CCCN(C)CCc1ccc(OC)c(OC)c1)C(=O)C2.Cl`, the Decrease in the assay on Rattus norvegicus is on record as -47%.

As to `COc1cc2c(cc1OC)CC(=O)N(CCCN(C)CCc1ccc(N)cc1)CC2`, the Decrease with Rattus norvegicus was -30%.

For the compound `COc1ccc(CCCN(C)CCCN2CCc3cc(OC)c(OC)cc3CC2=O)cc1OC.Cl`, in the assay on Rattus norvegicus, the Decrease was -55%. On the same count and under the same terms, under `COc1ccc(CCN(C)CCCN2CCc3cc(OC)c(OC)cc3CC2=O)cc1.Cl` stands -42%.

For `CCCCOc1ccc(CCN(C)CCCN2CCc3cc(OC)c(OC)cc3CC2=O)cc1`, in the assay with Rattus norvegicus, the Decrease is on record as -55%. Regarding `COc1ccc(CCN(C)CCC[C@@](C#N)(c2ccc(OC)c(OC)c2)C(C)C)cc1OC` [(S)-VERAPAMIL], the EC30 in the assay listed under Cavia porcellus [2] worked out at 0.0694 µg/mL (≈ 0.153 µM); in the assay listed under Oryctolagus cuniculus it was 0.0284 µg/mL (≈ 0.0625 µM); in the assay listed under Cavia porcellus [5] it was 0.0611 µg/mL (≈ 0.134 µM). Moreover, the figures for the Ratio in [3] and in [4] were 0.409 and 0.88, respectively. `COc1ccc(CCN(CCCN2CCc3cc(OC)c(OC)cc3CC2=O)CCc2ccc(OC)c(OC)c2)cc1OC`: the Decrease in the assay on Rattus norvegicus is given as -28%.

Turning to `COc1ccc(CCN(C)CC(C)CN2CCc3cc(OC)c(OC)cc3CC2=O)cc1OC.Cl` (stereo not drawn), the Decrease in the assay on Rattus norvegicus was -43%. Same read-out and setting: under `COc1ccc(NCCCN(C)CCCN2CCc3cc(OC)c(OC)cc3CC2=O)cc1OC` stands -51%. Turning to `COc1ccc([C@@H]2Sc3ccccc3N(CCN(C)C)C(=O)[C@@H]2OC(C)=O)cc1` [DILTIAZEM], the 30% effect concentration (EC30) in the assay filed under Cavia porcellus [2] is 0.14 µg/mL (≈ 0.338 µM); in the assay filed under Oryctolagus cuniculus, 0.0741 µg/mL (≈ 0.179 µM); in the assay filed under Cavia porcellus [5] it was 2.73 µg/mL (≈ 6.59 µM). For the same compound, the Ratio in [3] turned out to be 0.53; in assay [4], 19.5.

With `COc1ccc(CCN(C)CCCN2CCc3cc4c(cc3CC2=O)OCCO4)cc1OC.Cl`, the Decrease in the assay on Rattus norvegicus is -49%. With `COc1ccc(CN(C)CCCN2CCc3cc(OC)c(OC)cc3CC2=O)cc1OC`, in the assay on Rattus norvegicus, the Decrease is listed as -26%. Consider `COc1ccc(CCCCCN(C)CCCN2CCc3cc(OC)c(OC)cc3CC2=O)cc1OC.Cl`, for which the Decrease in the assay with Rattus norvegicus was -36%. Take `COc1ccc(CCCCN(C)CCCN2CCc3cc(OC)c(OC)cc3CC2=O)cc1OC.Cl`: the Decrease with Rattus norvegicus is -46%.

For the compound `COc1ccc(CCN(C)CCCN2CCc3cc(C)c(C)cc3CC2=O)cc1OC.Cl.Cl`, in the assay with Rattus norvegicus, the Decrease is reported as -49%. For `COc1ccc(CCN(C)CCCN2CCc3ccccc3CC2=O)cc1OC.Cl`, the Decrease in the assay on Rattus norvegicus is -35%.

(Values after ChEMBL document CHEMBL1124777, “Specific bradycardic agents. 1. Chemistry, pharmacology, and structure-activity relationships of substituted benzazepinones, a-new class of compounds exerting antiischemic properties” (1990).)
